KCNQ1 block = inhibitors of human KCNQ1 channel, primary screen, cell-based, thallium flux, high-throughput; B-score at 10 µM; actives 1.3% (n = 310,000); Potassium voltage-gated channel subfamily KQT member 1 (Homo sapiens), P51787; CHO-K1 KCNQ1, FluxOR thallium flux fluorescence; stronger effect = higher value;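 active means compounds whose thallium flux B-score, printed positive for inhibition, exceeds three library SD while starting fluorescence stays within three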;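 further: channel opened by potassium depolarization with thallium stimulus after 20 min compound exposure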
hERG protect = hERG rescue from dofetilide block, primary screen, cell-based, CHO-hERG, FluxOR thallium flux, dofetilide IC70; dofetilide IC70 present; activation (rescue from dofetilide block), less the hit threshold, % at 10 µM; actives 0.51% (n = 310,000); AID 1511, 2009;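 active means activation above the mean of controls blocked by dofetilide plus 5 SD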;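 further: thallium influx through hERG after potassium depolarization seen as dye fluorescence rise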
KCNK9 inh = KCNK9 potassium channel inhibitors, primary screen, HEK293 cells, thallium flux; Potassium channel subfamily K member 9 (Homo sapiens), Q9NPC2; FluxOR thallium flux fluorescence; stronger effect = lower value; B-score at 10 µM; actives 1.2% (n = 310,000); AID 488922, 2010;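 active means ratio B-score over 3 SD below the library mean, with starting fluorescence within 5 SD of its mean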;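 further: negative B-score means less thallium flux so channel inhibition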
KCNQ1 act = potentiators or activators of KCNQ1 channel, primary screen, cell-based, thallium flux, high-throughput. actives 0.35% (n = 310,000). CHO-K1 KCNQ1, thallium flux FluxOR fluorescence; stronger effect = higher value. Potassium voltage-gated channel subfamily KQT member 1 (Homo sapiens), P51787. B-score at 10 µM;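 active means fluorescence ratio B-score, a plate-corrected score, at least three library SD, with initial intensity B-score within 5 SD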
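assay system = KCNQ1-transfected CHO-K1 cells | medium = assay buffer with matched DMSO | probe or stimulus = depolarizing K+/Tl+ stimulus, K2SO4 and Tl2SO4 each 12.5 mM in 5x stock | dosing = single dose | incubation = dye 90 min, compound 20 min, room temperature | detection = kinetic FluxOR fluorescence, 10 s baseline plus 110 s post-stimulus | evaluation = ratio B score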
KCNK3 inh = human KCNK3 channel inhibitors, primary screen, CHO cells, FluxOR thallium flux, B-score; Potassium channel subfamily K member 3 (Homo sapiens), O14649; FluxOR fluorescence; stronger effect = lower value; B-score at 10 µM; actives 0.84% (n = 340,000);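 active means B-score under library mean minus 4 SD, starting fluorescence ratio at most library mean plus 5 SD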;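 further: more negative B-score means stronger inhibition of thallium flux through KCNK3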
A number is an active result; - = inactive; . = no result shown. Sampled rows, rich in hits. Any-hit rate of the full collection: about 3.1%.

SMILES	KCNQ1 block	hERG protect	KCNK9 inh	KCNQ1 act	KCNK3 inh
COc1cc2c(cc1OC)CN(C(=O)c1nn(Cc3ccccc3)c(=O)c3ccccc13)CC2	.	.	.	.	-9.3
CCCN1C2CCCC1CC(NC(=O)c1ccccc1OC)C2 (stereo unspecified)	8	-	-	-	-
Cc1nn(CCc2nn[nH]n2)c2nc(-c3ccc(C4CCCCC4)cc3)cc(C(F)(F)F)c12	-	-	-	50	-
O=C(NCCc1c[nH]c2ccccc12)Nc1ccccc1	-	-	-6.94	-	-
COc1ccc(OC)c(NC(=O)CSc2nc3nc(C)cc(C)n3n2)c1	.	.	.	.	-
CN(CC(=O)Nc1ccc(OC(F)(F)F)cc1)C(=O)Cc1cccs1	.	.	.	.	-
O=C(CSc1nc2ccccc2nc1N1CCCCC1)N1CCN(c2ccccc2)CC1	6	-	-	-	-
CC(=O)c1ccccc1OC(=O)c1c(F)cccc1F	-	-	-	-	-
CCC(C)Sc1ccc([C@@H]2[C@@H]3C(=O)N(CC)C(=O)[C@@H]3[C@]3(C(=O)OC)CCCCN23)cc1 (stereo partly specified)	.	.	.	.	-
Cc1cccc(NC(=O)CNC(=O)CSc2nc(N)cc(N)n2)c1C	.	.	.	.	-
CCC(C(=O)OCC(=O)N1C(C)CCCC1C)c1ccccc1 (stereo unspecified)	-	-	-	-	-
O=C(c1cnn(C(=O)CN2CCCC2=O)c1)c1ccccc1O	.	.	.	.	-
Cc1cnc(N=Nc2ccccc2)[nH]1	.	.	.	.	-
COc1ccccc1NC(=O)c1cccc(NC(=O)c2ccco2)c1	.	.	.	.	-9.4
Cc1ccc(S(=O)(=O)N2CCOCC2)cc1NC(=O)COC(=O)c1cccnc1Cl	-	35	-	-	-
CC1CCN(C(=O)CSc2nnc3ccc(-c4cccnc4)nn23)CC1	-	-	-	-	-
COc1ccccc1C(C#N)c1cccc(Cl)n1 (stereo unspecified)	-	-	-	-	-
COc1ccc2nc(N=Nc3c(O)ccc4ccccc34)sc2c1	-	17	-	15	.
NC(=NC(=O)c1cccc(C(F)(F)F)c1)c1ccc(C(F)(F)F)cn1	-	-	-7	-	-
CC(CCc1ccccc1)NC(=O)COc1cc(F)ccc1[N+](=O)[O-] (stereo unspecified)	-	-	-	24	-
O=C(Cc1ccc(Br)cc1)Nc1cccc(S(=O)(=O)N2CCOCC2)c1	.	.	.	.	-
Cn1c(=O)c2c([nH]c(=S)n2CCCc2ccccc2)n(C)c1=O	-	-	-	-	-
O=CN1CCCN(Cc2nc(Cc3ccccc3F)no2)CC1	-	-	-	-	-
O=c1c2cc(Br)ccc2nc(-c2ccc(Cl)cc2)n1O	-	35	-	104	-
CC(C)C(c1nnnn1Cc1ccco1)N1CCN(c2cccc(Cl)c2)CC1 (stereo unspecified)	-	-	-7.95	-	-
SMILES	KCNQ1 block	hERG protect	KCNK9 inh	KCNQ1 act	KCNK3 inh
CCCC(=O)C1=C(O)C(C(=O)OC)C(C)(C)CC1=NCCc1ccccc1 (stereo unspecified)	-	-	-	-	-
COc1cc(C(=O)NCc2nnc(SCC(=O)N3CCCCCC3)o2)cc(OC)c1OC	-	-	-	-	-
CCOc1ccc(Cc2c(Cl)nc(N)nc2Cl)cc1	-	-	-	-	-
Cc1ccc(S(=O)(=O)N2CCOCC2)cc1NC(=O)COC(=O)CCOc1ccc(C(C)(C)C)cc1	8	-	-	-	-
CN(C)C(CNC(C(=O)Nc1ccc([N+](=O)[O-])cc1Br)c1ccccc1)c1ccccc1 (stereo unspecified)	9	-	-	-	-
O=C(Nc1ccccc1)Nc1ccc(O)c2ccccc12	6	-	-	-	-
COc1ccccc1Oc1ccc(N/C=C/C(=O)c2ccco2)cc1	-	-	-	-	-
Cn1c(=O)c(Nc2ccc(Cl)cc2)c2c3c(cccc31)C(=O)c1ccccc1-2	9	-	-	-	.
CC1CCCCC1NC(=O)Cn1nc(-c2ccccc2)ccc1=O (stereo unspecified)	-	4.9	-	-	-
Cc1ccc(C(=O)OCC(=O)Nc2ccccc2)cc1S(=O)(=O)N1CCCCC1	.	.	.	.	-
O=c1nc(SCc2c(F)cccc2Cl)nc(-c2ccccc2)[nH]1	-	-	-	-	.
COCc1cc(C)nc(SCC(=O)c2ccc(O)c(O)c2)c1C#N	-	5.7	-	-	-
COc1ccc(/C=C2\SC(=O)N(CC(=O)NCCCn3ccnc3)C2=O)cc1	7	-	-	-	-
CCNC(=O)c1ccc(NC(=O)CC2SC(N3CCCC3)=NC2=O)cc1 (stereo unspecified)	-	-	-	-	-
COc1ccc(S(=O)(=O)N2CCOCC2)cc1NC(=O)CN1C(=O)NC(C)(C2CC2)C1=O (stereo unspecified)	.	.	.	.	-
Cc1ccc(S(=O)(=O)N(C)C[C@@H]2Oc3ccc(NC(=O)Nc4cccc5ccccc45)cc3C(=O)N([C@H](C)CO)C[C@H]2C)cc1	.	.	.	.	-
O=C(NC1CCN(Cc2ccccc2)CC1)c1cccc(S(=O)(=O)Nc2cc(C(F)(F)F)ccc2Cl)c1	-	-	-	-	-
O=C(CSc1nc2nc(-c3cccs3)cc(C(F)(F)F)c2c(=O)[nH]1)Nc1ccc(F)c(F)c1	7	-	-	-	-
O=c1c2cccnc2[nH]c(=S)n1CCC1=CCCCC1	-	30.8	-	27	-
CC(C)(C)n1nnnc1C(c1ccccc1F)N1CCN(C2CCCC2)CC1 (stereo unspecified)	-	-	-	-	-
CCc1ccc2nc(NC(=O)c3cc(C)on3)sc2c1	-	9.4	-	29	-
O=C(CSc1nc(=O)n2ccccc2n1)NCc1ccccc1	-	-	-	8	-
COc1cccc([C@@H]2Oc3ccc(OC)cc3C(=O)[C@H]2OC(=O)NCc2ccc3c(c2)OCO3)c1	-	4.6	-	-	.
COc1ccc([C@H]2CC(=O)C=C(c3ccnc4ccc(Cl)cc34)C2)cc1	.	.	.	.	-
COc1ccc2[nH]c(=O)c(CN(Cc3ccco3)C(c3nnnn3Cc3ccccc3)C(C)C)cc2c1 (stereo unspecified)	7	-	-	-	-
SMILES	KCNQ1 block	hERG protect	KCNK9 inh	KCNQ1 act	KCNK3 inh
Cc1cccc(C(=O)CC(=O)c2cc(Cl)ccc2O)c1	-	8.8	-	-	-
Cc1ccsc1C(=O)OCC(=O)NC1CCCCC1C (stereo unspecified)	.	.	.	.	-
O=C(Nc1ccccc1F)Nc1ccc([N+](=O)[O-])cc1Cl	8	-	-	-	-
CC1CCN(c2ccccc2NC(=O)c2ccc(F)cc2)CC1	-	-	-6.82	-	-
CCOC(=O)[C@H]1[C@H]2COc3ccc(C)cc3[C@@H]2N2C(=O)CN(C)C(=O)[C@@]12C	.	.	.	.	-
COc1ccc2nc(SCC(=O)NCc3ccc(S(N)(=O)=O)cc3)[nH]c2c1	-	-	-	-	-
COc1ccc(Cc2nnc(SCC(=O)c3ccc4c(c3)NC(=O)CO4)o2)cc1	-	-	-	-	-
Cn1c(-c2ccc3c(c2)OCO3)cnc1NCc1ccc(Cl)cc1	11	-	-	-	-

High-throughput results from PubChem BioAssay.
